Residue numbers refer to the chain shown, from its start. Read-outs that look alike come from different tables or passages of the source.
What was measured:
Format in all cases: cell-based
CLC-0 E166K mutant = molecular target: T1, CLC-0 E166K mutant (Torpedo marmorata, UniProt P21564, C212S/E166K); settings: for IC50: read-out: Apparent affinity (K1/2)
T1 sequence (P21564 1-805 E166K/C212S): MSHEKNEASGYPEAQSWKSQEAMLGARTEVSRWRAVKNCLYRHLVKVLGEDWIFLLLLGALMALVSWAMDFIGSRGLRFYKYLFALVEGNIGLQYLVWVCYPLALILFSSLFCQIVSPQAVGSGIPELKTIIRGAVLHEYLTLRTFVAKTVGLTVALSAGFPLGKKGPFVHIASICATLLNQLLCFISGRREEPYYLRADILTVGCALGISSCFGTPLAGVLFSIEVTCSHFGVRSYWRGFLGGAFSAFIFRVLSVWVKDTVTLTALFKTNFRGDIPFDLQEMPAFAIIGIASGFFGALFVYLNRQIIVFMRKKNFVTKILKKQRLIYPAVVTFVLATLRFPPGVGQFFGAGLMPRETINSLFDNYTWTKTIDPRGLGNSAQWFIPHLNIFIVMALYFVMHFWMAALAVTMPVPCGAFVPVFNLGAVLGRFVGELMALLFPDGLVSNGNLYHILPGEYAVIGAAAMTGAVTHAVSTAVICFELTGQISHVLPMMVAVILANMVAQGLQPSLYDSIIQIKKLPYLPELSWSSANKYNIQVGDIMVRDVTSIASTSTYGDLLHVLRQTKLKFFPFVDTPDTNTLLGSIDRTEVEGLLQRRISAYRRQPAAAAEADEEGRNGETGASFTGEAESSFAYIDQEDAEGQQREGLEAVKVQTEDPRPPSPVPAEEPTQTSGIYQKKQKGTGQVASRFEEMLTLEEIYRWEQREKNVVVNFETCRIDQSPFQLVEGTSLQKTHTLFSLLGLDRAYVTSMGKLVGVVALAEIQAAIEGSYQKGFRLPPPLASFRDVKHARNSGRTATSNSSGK
Procedure, shortened: (§1)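 CLC-0 mutants in the C212S background were transfected into HEK293 cells with lipofectamine and recorded 1–3 d later as excised inside-out patches. Both sides held 130 mM NaCl, 5 mM MgCl2, 10 mM HEPES and 1 mM EGTA, pH 7.4. CPA was perfused continuously onto the cytoplasmic face. Steady-state current over the last 10 ms was normalized to bracketing blocker-free controls and fitted to a Langmuir function for K1/2. Values are mean ± SEM of ~4–6 patches.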

CLC-0 E166V mutant = molecular target: T2, CLC-0 E166V mutant (Torpedo marmorata, UniProt P21564, C212S/E166V); settings: read-out: Apparent affinity (K1/2)
T2 sequence (P21564 1-805 E166V/C212S): T1 sequence (P21564 1-805 E166K/C212S) with K166V
Procedure, shortened: as §1

CLC-0 E166N mutant = molecular target: T3, CLC-0 E166N mutant (Torpedo marmorata, UniProt P21564, C212S/E166N); settings: read-out: Apparent affinity (K1/2)
T3 sequence (P21564 1-805 E166N/C212S): T1 sequence (P21564 1-805 E166K/C212S) with K166N
Procedure, shortened: as §1

CCCCCCCC(=O)O [octanoate]
IC50 (CLC-0 E166K mutant; −80 mV): 29200 ± 530 µM
IC50 (CLC-0 E166K mutant; −100 mV): 21600 ± 540 µM
IC50 (CLC-0 E166K mutant; −120 mV): 15400 ± 500 µM
IC50 (CLC-0 E166K mutant; −140 mV): 10600 ± 450 µM
IC50 (CLC-0 E166K mutant; −160 mV): 7240 ± 330 µM
IC50 (CLC-0 E166V mutant; −40 mV): 231 ± 14 µM
IC50 (CLC-0 E166V mutant; −60 mV): 126 ± 6.5 µM
IC50 (CLC-0 E166V mutant; −80 mV): 67.2 ± 3.7 µM
IC50 (CLC-0 E166V mutant; −100 mV): 35.3 ± 2.8 µM
IC50 (CLC-0 E166V mutant; −120 mV): 18.4 ± 1.5 µM
IC50 (CLC-0 E166V mutant; −140 mV): 10.2 ± 0.8 µM
IC50 (CLC-0 E166V mutant; −160 mV): 6 ± 0.4 µM
IC50 (CLC-0 E166N mutant; −40 mV): 4930 ± 180 µM
IC50 (CLC-0 E166N mutant; −60 mV): 2550 ± 47 µM
IC50 (CLC-0 E166N mutant; −80 mV): 1340 ± 29 µM
IC50 (CLC-0 E166N mutant; −100 mV): 694 ± 18 µM
IC50 (CLC-0 E166N mutant; −120 mV): 380 ± 9 µM
IC50 (CLC-0 E166N mutant; −140 mV): 212 ± 4 µM
IC50 (CLC-0 E166N mutant; −160 mV): 125 ± 2 µM

O=C(O)COc1ccc(Cl)cc1 [CPA, p-chlorophenoxy acetate]
block of current (CLC-0 E166K mutant; 0.3 mM CPA, −160 mV): ~10%
IC50 (CLC-0 E166K mutant; −80 mV): 21300 ± 900 µM
IC50 (CLC-0 E166K mutant; −100 mV): 15600 ± 700 µM
IC50 (CLC-0 E166K mutant; −120 mV): 11300 ± 500 µM
IC50 (CLC-0 E166K mutant; −140 mV): 7990 ± 350 µM
IC50 (CLC-0 E166K mutant; −160 mV): 5620 ± 270 µM
IC50 (CLC-0 E166V mutant; −40 mV): 676 ± 78 µM
IC50 (CLC-0 E166V mutant; −60 mV): 373 ± 37 µM
IC50 (CLC-0 E166V mutant; −80 mV): 198 ± 15 µM
IC50 (CLC-0 E166V mutant; −100 mV): 113 ± 10 µM
IC50 (CLC-0 E166V mutant; −120 mV): 65 ± 7 µM
IC50 (CLC-0 E166V mutant; −140 mV): 40 ± 4 µM
IC50 (CLC-0 E166V mutant; −160 mV): 26 ± 3 µM
IC50 (CLC-0 E166N mutant; −40 mV): 9750 ± 570 µM
IC50 (CLC-0 E166N mutant; −60 mV): 5780 ± 220 µM
IC50 (CLC-0 E166N mutant; −80 mV): 3270 ± 90 µM
IC50 (CLC-0 E166N mutant; −100 mV): 1850 ± 40 µM
IC50 (CLC-0 E166N mutant; −120 mV): 1060 ± 20 µM
IC50 (CLC-0 E166N mutant; −140 mV): 620 ± 20 µM
IC50 (CLC-0 E166N mutant; −160 mV): 380 ± 10 µM

From PMC2606940 (The Journal of General Physiology, 2009)
